Here are results for 84 variants from the RNAGym collection of RNA variant scans (doi:10.1038/s41586-018-0170-7).

The chains are these.
B1: tRNA (parent)
chain: GUUCCGUUGGCGUAAUGGUAACGCGUCUCCCUCCUAAGGAGAAGACUGCGGGUUCGAGUCCCGUACGGAACG

The variants in this data set derive from B1. Put plainly: yeast fitness, log relative to wild type (ln ratio); higher = fitter; tRNA-Arg(CCU), competitive growth, 37 C, 1 M NaCl. An outline of the steps: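 BY4742 cells without the chromosomal tRNA-Arg(CCU) gene carried a combinatorial variant library on a HIS3 centromeric plasmid, from two independent transformations. After 4 generations in SC-HIS at 30 °C, pools spent ~6.5 generations (~26.5 h) in SC-HIS 1M NaCl at 37 °C, giving three outputs per input, and 125 bp paired-end Illumina reads counted the variants. Fitness is the natural log of each genotype's generations over the wild type's, with generations taken as OD-scaled log2 output/input frequency weighted by inverse variance across replicates.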
With U2G C66U A70G, the “yeast fitness (ln)” value was -0.0789.

For U2G C66U A70U, the “yeast fitness (ln)” value was -0.00968. For U2G G6A C27U A43C, the “yeast fitness (ln)” value is -0.0726. To U2G C27U A43C C46U C66U A69G A70G C71U belongs -0.249.

Turning to U2G G6A A43C C46U C66U A70G, the “yeast fitness (ln)” value was -0.205. In the case of U2G G6A A43C C46U C66U A70U, the “yeast fitness (ln)” value was -0.000672. To U2G G6A A69G A70G belongs -0.139. To U2G G6A A69G A70U belongs -0.265.

As to U2G G6A C27U A43C A69G A70G C71U, the “yeast fitness (ln)” value is -0.176.

With U2G C27U A43C C46U A70U C71U, the “yeast fitness (ln)” value was -0.0906. To U2G C27U A43C C66U A69G A70G belongs -0.348; to U2G C27U A43C C66U A69G A70U, -0.346; to U2G C46U C71U, -0.0759. To U2G C27U A69G C71U belongs -0.152. To U2G G6A A43C C46U C66A A69G C71U belongs -0.341; to U2G C46U A69G, -0.208. With U2G C27U C46U A69G, the “yeast fitness (ln)” value was -0.0724. To U2G G6A A43C C46U C66U A70G C71U belongs -0.149.

With U2G C46U C66A A69G A70U, the “yeast fitness (ln)” value is -0.0347.

In the case of U2G C46U C66A A69G A70G, the “yeast fitness (ln)” value was -0.0404. U2G C46U C66U A70G: the “yeast fitness (ln)” value was -0.11. To U2G C46U C66U A70U belongs -0.00424; to U2G C27U C46U A69G A70G C71U, -0.169; to U2G G6A C27U A43C C66U C71U, -0.373.

With U2G G6A A43C C66A A70G C71U, the “yeast fitness (ln)” value is -0.198.

Regarding U2G C27U C66U A70U, the “yeast fitness (ln)” value was -0.0967. In the case of U2G C27U C66U A70G, the “yeast fitness (ln)” value is -0.147. To U2G C27U C46U C66U A69G A70G belongs -0.187; to U2G C27U C46U C66U A69G A70U, -0.392; to U2G G6A C27U A43C C46U C66A A70G, -0.132.

Take U2G G6A C27U A43C C46U C66A A70U: the “yeast fitness (ln)” value is -0.115. To U2G G6A C27U A43C C46U C66U A70G belongs -0.143; to U2G G6A C27U A43C C46U C66U A70U, -0.0122; to U2G G6A A43C C46U C66U A69G C71U, -0.303.

Consider U2G C27U A43C C46U C66A A70G C71U, for which the “yeast fitness (ln)” value was -0.162.

Take U2G C66A C71U: the “yeast fitness (ln)” value is -0.108.

For the variant U2G C46U C66U A70U C71U, the “yeast fitness (ln)” value is -0.28.

In the case of U2G C46U C66U C71U, the “yeast fitness (ln)” value is -0.115. To U2G C46U C66U A69G A70G C71U belongs -0.114. To U2G G6A C27U A43C C46U C66U A70U C71U belongs -0.598; to U2G C27U C66A A69G A70U C71U, -0.431. To U2G G6A C27U A43C C46U A69G A70U C71U belongs -0.384. For U2G G6A C27U A43C C46U C66U A70G C71U, the “yeast fitness (ln)” value is -0.194. To U2G C27U A43C C66U A69G C71U belongs -0.354; to U2G C27U C66U A69G A70U, -0.212; to U2G C27U C66U A69G A70G, -0.288. To U2G C66U A69G A70G C71U belongs -0.204; to U2G C27U A43C C46U C66U A70G C71U, -0.231. Turning to U2G C46U A70U C71U, the “yeast fitness (ln)” value is -0.0115. To U2G C27U C46U C71U belongs -0.099; to U2G C27U A43C C46U C66U A69G A70U, -0.221. As for U2G C27U A43C C46U C66U A69G A70G, the “yeast fitness (ln)” value was -0.275.

Regarding U2G G6A C27U A43C C66U A69G C71U, the “yeast fitness (ln)” value is -0.35. To U2G G6A A43C C46U C66U A70U C71U belongs -0.175. Take U2G C27U A69G: the “yeast fitness (ln)” value was -0.0592. To U2G G6A C27U A43C C46U A70U belongs -0.119; to U2G G6A C27U A43C C46U A70G, -0.145. Turning to U2G G6A A43C C46U A69G A70G C71U, the “yeast fitness (ln)” value was -0.226.

Consider U2G C27U C46U C66U A70G C71U, for which the “yeast fitness (ln)” value was -0.175. To U2G C46U C66A A69G A70G C71U belongs -0.139; to U2G G6A C27U A43C C46U A70U C71U, -0.176; to U2G G6A C27U A43C C66A A69G A70U C71U, -0.548. To U2G G6A C27U C46U A69G A70G C71U belongs -0.194; to U2G G6A C27U A69G A70G, -0.193; to U2G G6A C27U A69G A70U, -0.151. To U2G G6A A43C C46U C66A A69G A70G C71U belongs -0.212; to U2G G6A C27U C46U A69G C71U, -0.174; to U2G C46U A69G A70U, 0.00211. Regarding U2G C46U A69G A70G, the “yeast fitness (ln)” value is -0.131. As for U2G G6A C27U A70U C71U, the “yeast fitness (ln)” value is -0.144. Regarding U2G G6A C27U A69G, the “yeast fitness (ln)” value was -0.24. To U2G C27U C66U C71U belongs -0.194; to U2G C27U A43C C46U C66A A69G A70U C71U, -0.498. As for U2G G6A A43C C66U A69G A70U, the “yeast fitness (ln)” value was -0.235. To U2G G6A A43C C66U A69G A70G belongs -0.257.

Take U2G G6A C27U A43C C46U A69G C71U: the “yeast fitness (ln)” value was -0.22. As to U2G C46U A69G A70U C71U, the “yeast fitness (ln)” value is -0.191. Take U2G C46U C66U A69G A70G: the “yeast fitness (ln)” value is -0.174. For the variant U2G C46U C66U A69G A70U, the “yeast fitness (ln)” value is -0.0704.

As to U2G C46U A69G C71U, the “yeast fitness (ln)” value was -0.0879. To U2G G6A A43C C46U A69G C71U belongs -0.206; to U2G G6A C27U A43C C66U A70U C71U, -0.339. Regarding U2G G6A A43C C46U C66A C71U, the “yeast fitness (ln)” value is -0.153. To U2G G6A C27U A43C C66A C71U belongs -0.2.
